Shown are actives, neighbours in structure and some others; about 2.6% of the full set was active somewhere.
Arbovirus anti: arbovirus infection inhibition. arbovirus infection cell-based antiviral screen. inhibition, % at 10 µM. actives 0.37% (n = 200,000); in the data active means inhibition above about 30%
TNAP inh no acc: inhibitors of human TNAP without phosphate acceptor; purified TNAP, CDP-star luminescence, 30 min; AID 1012; inhibition, % at 20 µM; actives 0.26% (n = 200,000);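 active means tissue-nonspecific alkaline phosphatase inhibition above about 50% at 20 µM in the single-dose screen, limit read from the data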
Target sequence (P05186 whole entry, looked up): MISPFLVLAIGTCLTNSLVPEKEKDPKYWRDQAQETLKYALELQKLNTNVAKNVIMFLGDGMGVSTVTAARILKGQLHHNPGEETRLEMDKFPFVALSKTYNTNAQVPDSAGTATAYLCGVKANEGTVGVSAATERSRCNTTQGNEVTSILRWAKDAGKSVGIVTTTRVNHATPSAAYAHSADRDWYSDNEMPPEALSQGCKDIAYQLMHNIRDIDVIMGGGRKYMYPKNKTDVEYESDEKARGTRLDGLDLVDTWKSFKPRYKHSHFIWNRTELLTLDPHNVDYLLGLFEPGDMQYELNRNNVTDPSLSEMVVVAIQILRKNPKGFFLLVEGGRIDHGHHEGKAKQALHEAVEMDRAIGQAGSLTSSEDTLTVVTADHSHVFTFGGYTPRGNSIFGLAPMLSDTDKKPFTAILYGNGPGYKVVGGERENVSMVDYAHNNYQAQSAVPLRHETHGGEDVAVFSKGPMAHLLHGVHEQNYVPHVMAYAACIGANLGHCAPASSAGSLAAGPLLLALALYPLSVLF
TNAP inh hi DEA: blocks human TNAP under high phosphate acceptor concentration; P05186; purified TNAP, CDP-star luminescence, 1 M DEA; inhibition, % at 20 µM; actives 0.03% (n = 200,000);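 active means over 50% inhibition of tissue-nonspecific alkaline phosphatase at 20 µM in the single-dose screen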
TNAP act hi DEA: activators of human TNAP at high phosphate acceptor concentration; P05186; purified TNAP, CDP-star luminescence, 1 M DEA, 30 min; hits give high values; 0 = EDTA background, 1 = DMSO-only activity; activation factor at 20 µM; 200,000 tested, under 10 active;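 active means activation factor at least 2 at 20 µM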
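Control set: EDTA negative control, DMSO positive control / Assay system: human TNAP / Quantity: TNAP 1/800 final / Evaluation: TNAP activation factor scaled between EDTA and DMSO control wells / Measured by: luminescent substrate turnover signal / Compound dosing: one dose, 20 µM / Times: 30 min enzyme reaction at room temperature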
WT yeast gro inh: growth inhibition of WT yeast, mitochondrial fusion screen; mitochondrial fusion phenotypic screen, WT strain; inhibition, % at 10 µM; actives 2.1% (n = 190,000); AID 1362; in the data active means inhibition above about 58%; tested in S. cerevisiae
Numbers stand for hits.

What do the screens show for `CCCCNC(=S)Nc1ccccc1Cc1ccccc1`?
Arbovirus anti: inactive; TNAP inh no acc: inactive; TNAP inh hi DEA: inactive; TNAP act hi DEA: inactive; WT yeast gro inh: 73

Results for COc1ccc(CNC(=O)c2c(C)oc3c2C(=O)c2ccccc2C3=O)cc1 ?
Arbovirus anti: inactive; TNAP inh no acc: inactive; TNAP inh hi DEA: inactive; TNAP act hi DEA: inactive; WT yeast gro inh: inactive

What do the screens show for `CCC(=O)NC(c1ccc([N+](=O)[O-])cc1)c1c(O)ccc2ccccc12` (stereo not given)?
Arbovirus anti: inactive; TNAP inh no acc: inactive; TNAP inh hi DEA: inactive; TNAP act hi DEA: inactive; WT yeast gro inh: inactive

Results for O=C1N=c2ccccc2=C1c1sc(NS(=O)(=O)c2ccccc2)nc1O ?
Arbovirus anti: inactive; TNAP inh no acc: inactive; TNAP inh hi DEA: inactive; TNAP act hi DEA: inactive; WT yeast gro inh: inactive

How did C=CCn1c(=O)c(C(=O)Nc2ccccc2S(N)(=O)=O)c(O)c2ccccc21 do in these assays?
Arbovirus anti: inactive; TNAP inh no acc: inactive; TNAP inh hi DEA: inactive; TNAP act hi DEA: inactive; WT yeast gro inh: inactive

How did CC1=NN(c2ccccc2)C(=O)/C1=C/c1cc2cc(C)ccc2nc1N1CCCCC1 do in these assays?
Arbovirus anti: inactive; TNAP inh no acc: inactive; TNAP inh hi DEA: inactive; TNAP act hi DEA: inactive; WT yeast gro inh: 71.1

What do the screens show for `CCC(=O)n1nc(-c2ccc(Cl)cc2)nc1SC`?
Arbovirus anti: inactive; TNAP inh no acc: 60.5; TNAP inh hi DEA: inactive; TNAP act hi DEA: inactive; WT yeast gro inh: inactive

Results for Cc1ccccc1NC(=O)COC(=O)Cc1ccsc1 ?
Arbovirus anti: inactive; TNAP inh no acc: inactive; TNAP inh hi DEA: inactive; TNAP act hi DEA: inactive

Results for Cc1ccc(CON=C2CCN(c3ncc(C(F)(F)F)cc3Cl)CC2)cc1 ?
Arbovirus anti: inactive; TNAP inh no acc: inactive; TNAP inh hi DEA: inactive; TNAP act hi DEA: inactive; WT yeast gro inh: inactive

Results for CCCCc1ccc(NC(=S)NCc2cccc(OC)c2)cc1 ?
Arbovirus anti: inactive; TNAP inh no acc: inactive; TNAP inh hi DEA: inactive; TNAP act hi DEA: inactive; WT yeast gro inh: 65.9

How did CCC(CC)C(=O)Nc1ccccc1NC(C)=O do in these assays?
Arbovirus anti: inactive; TNAP inh no acc: inactive; TNAP inh hi DEA: inactive; TNAP act hi DEA: inactive; WT yeast gro inh: inactive

How did Cc1ccc(C(=O)Nc2ccccc2SCC2CSc3nc4ccccc4c(=O)n32)cc1 (stereo not given) do in these assays?
Arbovirus anti: 42; TNAP inh no acc: inactive; TNAP inh hi DEA: inactive; TNAP act hi DEA: inactive; WT yeast gro inh: inactive

Results for COc1cccc(C(=O)Nc2nc(-c3ccc(S(=O)(=O)N4CCOCC4)cc3)cs2)c1 ?
Arbovirus anti: inactive; TNAP inh no acc: inactive; TNAP inh hi DEA: inactive; TNAP act hi DEA: inactive; WT yeast gro inh: inactive

What do the screens show for `Cc1c(C(=O)NN2CCCCC2)nn(-c2ccc(Cl)cc2Cl)c1-c1ccc(I)cc1`?
Arbovirus anti: inactive; TNAP inh no acc: inactive; TNAP inh hi DEA: inactive; TNAP act hi DEA: inactive; WT yeast gro inh: 81

How did NC(=S)Nc1nc2ccccc2[nH]c1=O do in these assays?
Arbovirus anti: inactive; TNAP inh no acc: 70.7; TNAP inh hi DEA: inactive; TNAP act hi DEA: inactive; WT yeast gro inh: inactive

What do the screens show for `CCOC(=O)c1c(NC(=O)c2ccco2)sc2c1CCCC2`?
Arbovirus anti: inactive; TNAP inh no acc: inactive; TNAP inh hi DEA: inactive; TNAP act hi DEA: inactive; WT yeast gro inh: inactive

What do the screens show for `CCOc1ccc(-n2cc(-c3ccccc3)c3c(N4CCOCC4)ncnc32)cc1`?
Arbovirus anti: inactive; TNAP inh no acc: inactive; TNAP inh hi DEA: inactive; TNAP act hi DEA: inactive; WT yeast gro inh: 59

How did CCOc1ccccc1N(C(C)=O)S(=O)(=O)c1ccc(Cl)cc1 do in these assays?
Arbovirus anti: inactive; TNAP inh no acc: inactive; TNAP inh hi DEA: inactive; TNAP act hi DEA: inactive; WT yeast gro inh: inactive

How did COc1ccc(CCNCC(O)c2ccccc2)cc1 (stereo not given) do in these assays?
Arbovirus anti: 31; TNAP inh no acc: inactive; TNAP inh hi DEA: inactive; TNAP act hi DEA: inactive; WT yeast gro inh: inactive

How did Cc1cc(C)nc(NS(=O)(=O)c2ccc(NC(=O)c3ccco3)cc2)n1 do in these assays?
Arbovirus anti: inactive; TNAP inh no acc: inactive; TNAP inh hi DEA: inactive; TNAP act hi DEA: inactive; WT yeast gro inh: inactive

Results for CCC(=O)n1nc(-c2cccnc2)nc1NCc1cccs1 ?
Arbovirus anti: inactive; TNAP inh no acc: 69.0; TNAP inh hi DEA: inactive; TNAP act hi DEA: inactive; WT yeast gro inh: inactive

How did CCOc1ccc(-n2cc(C(=O)c3cc(Cl)ccc3O)cc(C#N)c2=O)cc1 do in these assays?
Arbovirus anti: inactive; TNAP inh no acc: inactive; TNAP inh hi DEA: inactive; TNAP act hi DEA: inactive; WT yeast gro inh: 59
